Reference: ChEMBL document CHEMBL3861997 (Bioorg Med Chem, 2016)
pIC50: −log10 of the molar value.

How the values were obtained:
[1] = Anticoagulant activity in healthy human plasma assessed as increase in prothrombin time; assay type: functional
Outline: (§1)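 Concentration doubling clotting time (EC2x), human or rabbit plasma. Plasma from centrifugation at 2000 g, 10 min. Inhibitor stock in DMSO, serially diluted; clotting time measured in control plasma and plasma with five to seven inhibitor concentrations. PT run on temperature-controlled automated coagulation analyser with Thromborel-S reagent. Duplicate determinations at each concentration.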

Coagulation factor X = Coagulation factor X (Homo sapiens, UniProt P00742); experiment: Inhibition of human coagulation factor 10a assessed as reduction in p-nitroaniline cleavage from pefachrome substrate preincubated for 10 mins followed by substrate addition measured after 20 mins
[2] = Anticoagulant activity in rabbit plasma assessed as increase in prothrombin time; assay type: functional, Oryctolagus cuniculus; outline: as §1
[3] = Anticoagulant activity in healthy human plasma assessed as increase in activated partial thromboplastin time; assay type: functional
Rattus norvegicus = organism: Rattus norvegicus; experiment: Antithrombotic activity in rat venous thrombus model assessed as inhibition of thrombus formation relative to control; assay type: functional
Outline: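 Rat venous stasis model: after 2 h the abdomen was reopened and the vena cava dissected longitudinally. Thrombus removed, held at 37 °C for 24 h, then dry weight measured.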

[4] = Anticoagulant activity in rabbit plasma assessed as increase in activated partial thromboplastin time; assay type: functional, Oryctolagus cuniculus

Chain of Coagulation factor X (P00742 41-179 limits assumed): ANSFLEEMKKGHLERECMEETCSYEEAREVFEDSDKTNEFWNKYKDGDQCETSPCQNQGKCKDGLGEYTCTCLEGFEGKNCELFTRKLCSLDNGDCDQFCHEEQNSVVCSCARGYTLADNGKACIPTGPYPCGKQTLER
Chain of Coagulation factor X (P00742 235-488 limits assumed): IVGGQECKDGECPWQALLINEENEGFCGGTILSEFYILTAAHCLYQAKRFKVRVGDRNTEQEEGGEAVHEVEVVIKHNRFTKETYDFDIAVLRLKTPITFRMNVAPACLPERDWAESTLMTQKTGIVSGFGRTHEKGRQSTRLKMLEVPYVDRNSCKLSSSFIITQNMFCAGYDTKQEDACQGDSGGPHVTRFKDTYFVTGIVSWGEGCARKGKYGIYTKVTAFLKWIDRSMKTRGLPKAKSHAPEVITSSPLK

Row | Structure (SMILES) | 2PT [1] [µM] | pIC50 (Coagulation factor X) | 2PT [2] [µM] | 2aPTT [3] [µM] | inhibition (INH) (Rattus norvegicus) [%] | 2aPTT [4] [µM]
1 | COc1ccc(-n2nc(-c3nc[nH]n3)c3c2C(=O)N(c2ccc(N4CCCCC4=O)cc2)CC3)cc1 | 0.5 | 6.82 | 0.7 | 0.8 | 99 | 1.2
2 | COc1ccc(-n2nc(-c3n[nH]c(=O)n3-c3ccccc3C(F)(F)F)c3c2C(=O)N(c2ccc(N4CCCCC4=O)cc2)CC3)cc1 | 16.8 | – | 17.9 | 30.1 | – | 32.1
3 | COc1ccc(-n2nc(-c3nncn3CCN(C)C)c3c2C(=O)N(c2ccc(N4CCCCC4=O)cc2)CC3)cc1 | 3.9 | – | 4.4 | 7 | – | 8
4 | CCN(CC)CCCn1cnnc1-c1nn(-c2ccc(OC)cc2)c2c1CCN(c1ccc(N3CCCCC3=O)cc1)C2=O | 5 | – | 6.1 | 10 | – | 11.1
5 | COc1ccc(-n2nc(-n3cccc3CN(C)C)c3c2C(=O)N(c2ccc(N4CCCCC4=O)cc2)CC3)cc1 | 1.5 | – | 1.9 | 3.5 | – | 3.2
6 | COc1ccc(-n2nc(-c3n[nH]c(=O)n3-c3ccc(OC)cc3)c3c2C(=O)N(c2ccc(N4CCCCC4=O)cc2)CC3)cc1 | 14.8 | – | 9.2 | 21.3 | – | 19.2
7 | O=C1CCCCN1c1ccc(N2CCc3c(-c4nc[nH]n4)nn(-c4ccc(OC(F)F)cc4)c3C2=O)cc1 | 3.6 | – | 4 | 6.6 | – | 7.8
8 | O=C1CCCCN1c1ccc(N2CCc3c(-c4nc[nH]n4)nn(-c4ccc(Cl)cc4)c3C2=O)cc1 | 4.3 | – | 4.2 | 8.4 | – | 9.9
9 | CCN(CC)Cc1cccn1-c1nn(-c2ccc(OC)cc2)c2c1CCN(c1ccc(N3CCCCC3=O)cc1)C2=O | 1.6 | – | 2.1 | 3.7 | – | 3.9
10 | COc1ccc(-n2nc(-n3cccc3CN3CCOCC3)c3c2C(=O)N(c2ccc(N4CCCCC4=O)cc2)CC3)cc1 | 1.1 | 5.62 | 1.7 | 2.4 | 57 | 3.9
11 | COc1ccc(-n2nc(-c3ncnn3C)c3c2CCN(c2ccc(N4CCCCC4=O)cc2)C3=O)cc1 | 3.3 | – | 4.1 | 10 | – | 15.1
12 | COc1ccc(-n2nc(-c3n[nH]c(C4CC4)n3)c3c2C(=O)N(c2ccc(N4CCCCC4=O)cc2)CC3)cc1 | 3.5 | – | 4.9 | 5.1 | – | 6
13 | COc1ccc(-n2nc(-c3n[nH]c(C)n3)c3c2C(=O)N(c2ccc(N4CCCCC4=O)cc2)CC3)cc1 | 1.6 | – | 1.9 | 3.7 | – | 3.2
14 | COc1ccc(-n2nc(-c3nncn3CCCN3CCOCC3)c3c2C(=O)N(c2ccc(N4CCCCC4=O)cc2)CC3)cc1 | 5.5 | – | 7.5 | 10.5 | – | 15
15 | O=C1CCCCN1c1ccc(N2CCc3c(-c4nc[nH]n4)nn(-c4ccc(F)cc4)c3C2=O)cc1 | 1.8 | – | 2.8 | 4.5 | – | 5.1
16 | COc1ccc(-n2nc(-c3n[nH]c(=O)n3-c3ccccc3)c3c2C(=O)N(c2ccc(N4CCCCC4=O)cc2)CC3)cc1 | 12.9 | – | 13.3 | 20.3 | – | 22.1
17 | O=C1CCCCN1c1ccc(N2CCc3c(-c4nc[nH]n4)nn(-c4ccc(Br)cc4)c3C2=O)cc1 | 6.4 | – | 7.9 | 11.3 | – | 10.2
18 | O=C1CCCCN1c1ccc(N2CCc3c(-c4nc[nH]n4)nn(-c4ccc(OC(F)(F)F)cc4)c3C2=O)cc1 | 5.5 | – | 6.4 | 10.5 | – | 12
19 | COc1ccc(-n2nc(C(N)=O)c3c2C(=O)N(c2ccc(C4=NCCN4)cc2)CC3)cc1 | 0.9 | 5.70 | 0.7 | 0.9 | 66 | 1
20 | COc1ccc(-n2nc(-c3n[nH]c(C4CCCO4)n3)c3c2C(=O)N(c2ccc(N4CCCCC4=O)cc2)CC3)cc1 (configuration not stated) | 3.9 | – | 5 | 6.3 | – | 7.9
21 | COc1ccc(-n2nc(-c3ncn(C)n3)c3c2CCN(c2ccc(N4CCCCC4=O)cc2)C3=O)cc1 | 0.8 | 5.62 | 0.9 | 1.9 | 65 | 3
22 | COc1ccc(-n2nc(-c3nncn3CCCN(C)C)c3c2C(=O)N(c2ccc(N4CCCCC4=O)cc2)CC3)cc1 | 4.5 | – | 5.7 | 9 | – | 10.1
23 | COCc1nc(-c2nn(-c3ccc(OC)cc3)c3c2CCN(c2ccc(N4CCCCC4=O)cc2)C3=O)n[nH]1 | 2.4 | – | 3 | 4.1 | – | 6
24 | COc1ccc(-n2nc(-c3n[nH]c(C(C)(C)C)n3)c3c2C(=O)N(c2ccc(N4CCCCC4=O)cc2)CC3)cc1 | 1 | 6.07 | 1.4 | 2.3 | 70 | 4.1
25 | COc1ccc(-n2nc(C(N)=O)c3c2C(=O)N(c2ccc(C4=NCCCN4)cc2)CC3)cc1 | 0.9 | 6.46 | 1.1 | 1.1 | 82 | 2
26 | COc1ccc(-n2nc(C(N)=O)c3c2C(=O)N(c2ccc(N4CCCCC4=O)cc2)CC3)cc1 [APIXABAN] | 0.8 | – | 0.6 | 0.9 | 96 | 1.4
